SKN-1 block = inhibitors of C. elegans SKN-1; hit rate 0.49% among 360,000; inhibition, % at 21.8 µM; C. elegans VP596 Pgst-4::GFP/RFP ratio, acrylamide-induced, 24 h; AID 624304;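 active means interference check ratio from 0.5 to 1.5 plus GFP to RFP signal ratio inhibition reaching or exceeding a fixed threshold, cut at about 30% in these data, passing the limit was not always enough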
MLLE-PAM2 inh = inhibitors of microRNA-mediated deadenylation, human PABP1 MLLE binding. P11940. GST-MLLE / FITC-PAM2 fluorescence polarization. inhibition, % at 20 µM. hit rate 0.36% among 360,000. AID 588489; in the data active means inhibition above about 35%, passing the limit was not always enough;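 further: plate controls were DMSO wells with GST-MLLE for no effect and wells lacking GST-MLLE protein for full effect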
PABP FP inh = PABP-poly(A) binding inhibition; P11940; PABP-poly(A) RNA binding, fluorescence polarization; inhibition, % at 35 µM; hit rate 1% among 290,000; AID 2014;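 further: calls also rest on retests at 20 µM and on dose response follow-up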
MT1-MMP act inh = MT1-MMP (human) activation inhibition; P50281; HT1080 RFP-PRO-GFP cells, GFP/RFP ratio fluorescence, overnight; percent of plate control window, DMSO zero; GFP/RFP ratio change, % at 20 µM; hit rate 0.061% among 360,000;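 active means GFP/RFP ratio change of at least 30% with cell ATP level not reduced by more than half and red fluorescence within 50% of control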
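Material – HT1080 RFP-PRO-GFP cells · Control set – DMSO wells and RFP-L50D-GFP cells · Incubation – overnight cell settling, then overnight compound exposure, 37 °C, 5% CO2 · Compound dosing – single-point 20 µM compound, 1% DMSO · Read-out – GFP/RFP fluorescence ratio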
eIF4H inh = inhibitors of RNA binding by human eIF4H. inhibition, % at 35 µM. eIF4H fluorescence polarization binding assay. hit rate 0.94% among 290,000. AID 2012. Q15056;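 further: calls also rest on retests at 20 µM and on dose response follow-up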
The depositor's hits bear a star. Only some compounds are listed: those with a hit (about 1.7% of all), similar ones and a draw of the others. Unless noted, how the calls were made is not given here.

Cc1ccc(C)c(OCCC(=O)Nc2ccc3c(c2)OCO3)c1 was read as SKN-1 block -16, MLLE-PAM2 inh 8 and MT1-MMP act inh 2.
Screening O=C(O)CSc1nnc(SCc2cccc3ccccc23)s1 returned SKN-1 block -10, MLLE-PAM2 inh -32, PABP FP inh 2, MT1-MMP act inh -4 and eIF4H inh -8.
CC(C)(C)c1ccc(C(=O)Nc2ccc(N3CCOCC3)cc2)cc1 was read as SKN-1 block 11, MLLE-PAM2 inh 5, PABP FP inh -2, MT1-MMP act inh 6 and eIF4H inh -2.
Screening O=C(O)C1C2C=CC(C2)C1C(=O)NCc1ccc(Cl)c(Cl)c1 (stereo not given) returned SKN-1 block 5, MLLE-PAM2 inh 9, PABP FP inh 0, MT1-MMP act inh 1 and eIF4H inh 4.
Screening O=C(NCc1ccco1)c1cc2ccc(O)cc2oc1=O returned SKN-1 block -12, MLLE-PAM2 inh -7, PABP FP inh 37*, MT1-MMP act inh 5 and eIF4H inh inconclusive.
COc1cc(/C=C/C(=O)OCC(=O)N(CC(C)C)c2c(N)n(Cc3ccccc3)c(=O)[nH]c2=O)ccc1O was read as SKN-1 block -2, MLLE-PAM2 inh 3 and MT1-MMP act inh -5.
`C#Cc1ccc([C@@H]2C=C(C(=O)OCC=C)O[C@H](OCC)[C@H]2CCCO)cc1` gave SKN-1 block 8, MLLE-PAM2 inh 7, PABP FP inh -1, MT1-MMP act inh -7 and eIF4H inh 88*.
O=C(O)c1ccccc1-c1ccccc1C(=O)Nc1ccc2c(c1)oc(=O)c1ccccc12 was read as SKN-1 block 36*, MLLE-PAM2 inh 13 and MT1-MMP act inh 1.
Fc1ccc(/C=C/c2nnc(-c3cccs3)o2)cc1 was read as SKN-1 block 54*, MLLE-PAM2 inh -4, PABP FP inh -22, MT1-MMP act inh 1 and eIF4H inh -9.
Cc1nc2sc3c(=O)[nH]nnc3c2c(C)c1Br was read as SKN-1 block -7, MLLE-PAM2 inh 0, PABP FP inh 35, MT1-MMP act inh 1 and eIF4H inh -2.
For CCOc1ccc(N=Nc2c(=O)[nH]n3c(C)cc(C)nc23)cc1 the results were SKN-1 block 45*, MLLE-PAM2 inh -52, PABP FP inh 12, MT1-MMP act inh 18 and eIF4H inh 4.
CCCn1c(=O)c2sccc2n2c(CCCC(=O)NCc3cccnc3)nnc12 was read as SKN-1 block 7, MLLE-PAM2 inh 2, PABP FP inh 14, MT1-MMP act inh -2 and eIF4H inh -6.
CC(=Nc1ccccc1)C1=C(O)C(Cc2ccc(O)cc2)NC1=O (stereo not given) was read as SKN-1 block 9, MLLE-PAM2 inh 0 and MT1-MMP act inh 21.
Screening Nc1cccc2c1C(=O)c1ccc(Cl)cc1C2=O returned SKN-1 block 46*, MLLE-PAM2 inh -28 and MT1-MMP act inh 11.
For Clc1ccc(C[n+]2csc3ccccc32)cc1 the results were SKN-1 block 5, MLLE-PAM2 inh 13, PABP FP inh -2, MT1-MMP act inh -10 and eIF4H inh 1.
`Cc1nc2[nH]c(=S)[nH]c(=O)c2nc1C` gave SKN-1 block 13, MLLE-PAM2 inh 42* and MT1-MMP act inh 0.
Screening O=C(NP(=O)(N1CCCC1)N1CCCC1)C1=C(N2CCOCC2)/C(=C/c2cccc([N+](=O)[O-])c2)CC1 returned SKN-1 block 2, MLLE-PAM2 inh 2, PABP FP inh 7, MT1-MMP act inh 3 and eIF4H inh 45.
Screening COc1ccccc1CN1CC(C(=O)N(C)CCc2ccccn2)CCC1=O (stereo not given) returned SKN-1 block 14, MLLE-PAM2 inh 0 and MT1-MMP act inh 3.
`COc1ccc(C2CC(c3ccccc3)=NN2S(=O)(=O)c2ccc(C)cc2)c(OC)c1` (stereo not given) gave SKN-1 block 52*, MLLE-PAM2 inh -56, PABP FP inh 4, MT1-MMP act inh -5 and eIF4H inh 9.
Screening O=C(CCNc1ccc(Cc2ccncc2)cc1)c1ccc([N+](=O)[O-])cc1 returned SKN-1 block 4, MLLE-PAM2 inh 40*, PABP FP inh -7, MT1-MMP act inh 3 and eIF4H inh -11.
`O=C1CCCC2=C1C(c1cccs1)Nc1ccc3ncccc3c12` (stereo not given) gave SKN-1 block 13, MLLE-PAM2 inh 10, PABP FP inh 18, MT1-MMP act inh 1 and eIF4H inh -7.
`CCN(CC)CCn1c(SCC(=O)NCc2ccccc2)nc2c(sc3ccccc32)c1=O` gave SKN-1 block -2, MLLE-PAM2 inh 28, PABP FP inh 52*, MT1-MMP act inh 1 and eIF4H inh 4.5*.
Screening COc1ccc2oc(-c3ccncc3)cc(=O)c2c1 returned SKN-1 block 17, MLLE-PAM2 inh 40* and MT1-MMP act inh -1.
CNc1ccc(Br)cc(C(=O)/C=C/c2ccc3c(c2)OCO3)c1=O was read as SKN-1 block 2, MLLE-PAM2 inh -23, PABP FP inh 48*, MT1-MMP act inh -2 and eIF4H inh 92*.
`Cc1ccc2c(c1)N(C(C)C(=O)NCc1ccc3c(c1)OCO3)C(=O)CO2` (stereo not given) gave SKN-1 block 4, MLLE-PAM2 inh 6, PABP FP inh 17, MT1-MMP act inh 0 and eIF4H inh -4.
`CC1(C)c2ccccc2C(=O)c2ccccc21` gave SKN-1 block 46*, MLLE-PAM2 inh -6 and MT1-MMP act inh 8.
For O=C1CC(/C=C/c2ccco2)=Nc2ccccc2N1 the results were SKN-1 block 9, MLLE-PAM2 inh 34, PABP FP inh 113*, MT1-MMP act inh -7 and eIF4H inh 95*.
Screening Cc1oc2c(C)c(O)ccc2c(=O)c1N1C(=O)c2ccccc2C1=O returned SKN-1 block 0, MLLE-PAM2 inh -7, PABP FP inh -6, MT1-MMP act inh 2 and eIF4H inh -8.
`CCCC(C)C(=O)NCc1ccccc1OC` (stereo not given) gave SKN-1 block 41*, MLLE-PAM2 inh -10, PABP FP inh -7, MT1-MMP act inh 8 and eIF4H inh -8.
Screening Cc1c(Cl)cccc1NC(=S)NCCc1ccc(S(N)(=O)=O)cc1 returned SKN-1 block 5, MLLE-PAM2 inh 42*, PABP FP inh 0, MT1-MMP act inh -10 and eIF4H inh 3.
CCOC(=O)c1c(C)oc2c1c(C=NCCO)c(O)c1ccccc12 was read as SKN-1 block 38, MLLE-PAM2 inh 52*, PABP FP inh 10, MT1-MMP act inh -34 and eIF4H inh inconclusive.
Screening O=C(Nc1ccc(S(=O)(=O)Nc2nccs2)cc1)c1cc(-c2ccccc2)nc2ccccc12 returned SKN-1 block 17, MLLE-PAM2 inh 8, PABP FP inh 3, MT1-MMP act inh 2 and eIF4H inh 10.
O=C(CCCn1c(=S)[nH]c2cc3c(cc2c1=O)OCO3)NCc1ccco1 was read as SKN-1 block -8, MLLE-PAM2 inh -41, PABP FP inh -4, MT1-MMP act inh 1 and eIF4H inh -1.

Assay outcomes deposited in PubChem BioAssay by Sanford-Burnham Center for Chemical Genomics.
